Shown are actives, neighbours in structure and some others; about 3.7% of the full set was active somewhere.
Kir21 inh: inhibitors of mouse Kir2.1 inward-rectifier potassium channel. P35561. HEK293-Kir2.1, FluxOR thallium flux fluorescence; active compounds read low. B-score at 10 µM. hit rate 0.85% among 310,000. AID 1672;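 active = fluorescence ratio B-score at or below minus 3 SD of library scores, with starting-brightness B-score within 2 SD, cut at about -4.2 in these data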;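 note: channel flux triggered by added potassium and thallium sulfate stimulus; B-score of peak minus minimum fluorescence over baseline after thallium stimulus; more negative B-score means stronger Kir2.1 block with less thallium influx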
KCNK9 inh: inhibitors of human KCNK9 two-pore domain potassium channel; Q9NPC2; HEK293 KCNK9, FluxOR thallium flux fluorescence; active compounds read low; B-score at 10 µM; hit rate 1.2% among 310,000;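 active = ratio B-score over 3 SD below the library mean, with starting fluorescence within 5 SD of its mean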;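 note: negative B-score means less thallium flux so channel inhibition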
KCNQ1 inh: human KCNQ1 channel inhibition; P51787; CHO-K1 KCNQ1, FluxOR thallium flux fluorescence; active compounds read high; B-score at 10 µM; hit rate 1.3% among 310,000;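 active = compounds whose thallium flux B-score, printed positive for inhibition, exceeds three library SD while starting fluorescence stays within three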;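 note: channel opened by potassium depolarization with thallium stimulus after 20 min compound exposure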
KCNQ1 act: potentiators or activators of human KCNQ1 potassium channel; CHO-K1 KCNQ1, thallium flux FluxOR fluorescence; active compounds read high; B-score at 10 µM; hit rate 0.35% among 310,000;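 active = fluorescence ratio B-score, a plate-corrected score, at least three library SD, with initial intensity B-score within 5 SD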
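assay system = KCNQ1-transfected CHO-K1 cells | medium = assay buffer with matched DMSO | probe or stimulus = depolarizing K+/Tl+ stimulus, K2SO4 and Tl2SO4 each 12.5 mM in 5x stock | dosing = single dose | incubation = dye 90 min, compound 20 min, room temperature | detection = kinetic FluxOR fluorescence, 10 s baseline plus 110 s post-stimulus | evaluation = ratio B score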
hERG rescue: hERG (human) protection from proarrhythmic block | AID 1511 | CHO-hERG, FluxOR thallium flux, dofetilide IC70 present | activation (rescue from dofetilide block), less the hit threshold, % at 10 µM | hit rate 0.51% among 310,000;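 active = activation above the mean of controls blocked by dofetilide plus 5 SD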;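 note: thallium influx through hERG after potassium depolarization seen as dye fluorescence rise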
KCNK3 inh: human KCNK3 channel inhibition, primary screen | O14649 | CHO-KCNK3 thallium flux, FluxOR fluorescence; active compounds read low | B-score at 10 µM | hit rate 0.84% among 340,000 | AID 602410;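 active = B-score under library mean minus 4 SD, starting fluorescence ratio at most library mean plus 5 SD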;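 note: more negative B-score means stronger inhibition of thallium flux through KCNK3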
Target sequence (O14649 whole entry, looked up): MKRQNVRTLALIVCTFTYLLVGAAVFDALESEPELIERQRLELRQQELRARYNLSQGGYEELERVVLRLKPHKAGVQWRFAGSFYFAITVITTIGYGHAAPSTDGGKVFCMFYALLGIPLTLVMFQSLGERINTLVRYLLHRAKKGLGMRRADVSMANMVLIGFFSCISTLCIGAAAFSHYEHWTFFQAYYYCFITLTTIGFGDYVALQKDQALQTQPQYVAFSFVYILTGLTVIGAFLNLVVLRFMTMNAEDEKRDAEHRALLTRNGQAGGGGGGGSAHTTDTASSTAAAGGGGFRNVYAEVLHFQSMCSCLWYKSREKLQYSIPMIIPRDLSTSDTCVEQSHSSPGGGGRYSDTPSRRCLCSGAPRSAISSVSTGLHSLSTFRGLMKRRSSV
The depositor's hits bear a star; i = inactive; . = no result shown.

SMILES	Kir21 inh	KCNK9 inh	KCNQ1 inh	KCNQ1 act	hERG rescue	KCNK3 inh
Cc1[nH]c2ccccc2c1C(=O)CN1C(=O)NC2(CC(C)CC(C)(C)C2)C1=O (stereo not drawn)	0.21	i	i	i	-5	i
COc1ccc(CN(C)CCCn2cnc(C(=O)Nc3ccc(C)c(C)c3)n2)cc1OC	.	.	.	.	.	i
COC(=O)C1=C(C)N(Cc2ccccc2)C(=NCCc2cccnc2)N[C@H]1c1ccccc1	-11*	i	i	i	-7	i
Nc1cccc(Oc2ccc3c(c2)C(=O)NC3=O)c1	0.4	i	i	i	-10	i
COC(=O)c1cccc(NS(=O)(=O)c2ccc(OC)c(C(=O)N3CCOCC3)c2)c1C	0.33	i	i	i	-5	i
CCC1c2ccc(C)n2CCN1C(=O)Nc1ccccc1C(=O)OC (stereo not drawn)	1.4	-7*	i	i	-8	i
O=C(/C(=C/c1ccccc1)n1cncn1)c1ccc(Cl)cc1Cl	-13*	i	i	i	-11	i
O=C(CCC1N=C2c3ccccc3N=C(SCc3ccc(Cl)cc3)N2C1=O)NCc1ccco1 (stereo not drawn)	-2.5	-7.8*	i	i	-17	i
CC(=O)Nc1ccc(/C=N/N2C(=O)NC(C)(c3ccc(OC(F)F)cc3)C2=O)cc1 (stereo not drawn)	0.93	i	i	34*	-10	i
CCOC(=O)C(=Cc1cc(=O)c(OC)co1)C(=O)OCC	-7.3*	i	i	10*	-1	i
COCCN1C(=O)C(C(=O)OC)CC2=C1CC(C)(C)CC2=O (stereo not drawn)	.	.	.	.	.	i
COC(=O)CNc1nc(Cl)nc(Nc2ccc(C)cc2)n1	-0.43	i	i	i	6.7*	i
COc1ccccc1N1CCN(C(=O)c2ccc(-c3nc4ccccc4s3)o2)CC1	.	.	.	.	.	i
CN(c1ccc(OCC(=O)NCc2cccnc2)cc1)S(=O)(=O)c1ccc(Cl)cc1	-3.5	i	i	i	-25	i
CCN(CC)CCNC(=O)CCc1c(C)nc2c(c(C)nn2-c2ccc(C)cc2)c1C	-4.5*	i	i	i	-10	i
NC(=O)C1CC12c1ccccc1-c1ccccc12 (stereo not drawn)	0	i	i	i	-1	i
CC(C)n1cnc2c(N(C)c3ccccc3)nc(N(CCN(C)C)Cc3ccccc3)nc21	-6.8*	i	i	i	-22	i
Cn1ccc(NC(=O)Nc2cccc([N+](=O)[O-])c2)n1	2.4	i	6*	i	-12	i
COc1ccc(N2CCN(C(=O)CN(C3CCCCC3)S(C)(=O)=O)CC2)cc1	-0.03	i	i	i	32*	i
NNC(=O)c1cc2c(N3CCC(Cc4ccccc4)CC3)ncnc2s1	0.99	i	6*	i	-22	i
O=C(N/C(=C\c1cccc([N+](=O)[O-])c1)C(=O)N1CCOCC1)c1ccco1	-0.04	i	i	i	-8	i
Cc1cc(C)n(-c2nc3sc4c(c3c(=O)[nH]2)CCCC4)n1	0.81	i	i	13*	-5	.
COc1cccc(CNCc2ccc(OC)c3ccccc23)c1OC	-1.1	i	i	i	-10	i
O=C(Nn1c(C2CCCCC2)nc2ccccc2c1=O)c1ccc(Cl)c([N+](=O)[O-])c1	-0.7	i	9*	i	-12	i
O=C(Cn1ccc2cc(S(=O)(=O)N3CCCCC3)ccc21)NCc1ccccc1F	-0.91	i	i	i	-8	i
SMILES	Kir21 inh	KCNK9 inh	KCNQ1 inh	KCNQ1 act	hERG rescue	KCNK3 inh
Oc1c(C(c2ccccn2)N2CCC(Cc3ccccc3)CC2)cc(Cl)c2cccnc12 (stereo not drawn)	0.06	i	13*	i	-2	.
COc1ccc2nc(C)cc(Sc3nc4ccccc4s3)c2c1	-2	i	i	i	-5	i
NCC12CC3CC(C1)CC(c1ccc(Cl)cc1)(C3)C2	-10*	-7.2*	i	i	-37	i
Fc1ccc(C2=Nc3cccc4cccc(c34)N2)cc1	-0.07	i	i	i	-1	i
CN(C)C(C)(C)C#CCC(c1ccccc1)c1ccccc1	-5*	i	i	i	-5	i
CN(CC(O)CN)CC(O)CN1CCCCC1 (stereo not drawn)	-0.29	i	i	i	5.7*	i
Cn1c(CCNC(=O)c2ccco2)nc2cc(NC(=O)c3ccccc3Cl)ccc21	2.4	i	i	i	-5	i
CC1CCc2c(sc3[nH]c(=S)n(C)c(=O)c23)C1 (stereo not drawn)	0.02	i	i	74*	52*	i
O=C(COc1cc(F)ccc1[N+](=O)[O-])N1N=C(c2cccs2)CC1c1ccco1 (stereo not drawn)	.	.	.	.	.	i
CCOc1ccc(N(CC(=O)N2CCN(c3ccccc3OC)CC2)S(=O)(=O)c2ccc(C)cc2)cc1	1.2	i	9*	i	-11	i
CCC/C=N/NC(=O)c1[nH]c2c([N+](=O)[O-])cccc2c1C	0.61	i	i	16*	-6	i
CC(=O)/C(=C/c1ccccc1)C(=O)Nc1ccccc1C	-5.5*	i	i	i	-11	i
C=CCSc1nc(N)c(C(=O)Nc2ccccc2)cc1C#N	0.29	i	i	i	-8	i
CC1(C)Cc2c(ccc3ccccc23)C2=C(C(=O)N3CCCC3)C(=O)C(=O)N21	0.22	i	i	i	5.1*	i
CN(C)CCCN(C(=O)c1cc(-c2cccs2)nc2ccccc12)c1nc2c(F)cccc2s1	0.16	i	6*	i	-29	i
CCC[C@H](CN[C@@H](CNC)[C@H](C)CC)NCCc1cc(C(F)(F)F)cc(C(F)(F)F)c1	-4.2*	i	i	i	-14	i
COc1cccc(C(=O)Nn2c(-c3cccs3)nc3ccccc3c2=O)c1OC	0.57	i	i	i	-15	i
O=C(O)c1ccc(CSc2nnc(-c3ccccc3Br)o2)cc1	-0.54	i	i	i	-2	i
CCn1cc(CNC(=O)C2CCC(=O)N(C3CCCCCC3)C2)cn1 (stereo not drawn)	-0.02	i	i	i	-9	i
CC(C)C[C@H]1CN=C(Nc2ccccc2)N1CCCC1CCCCC1	-3.2	i	i	i	-23	i
O=C1CN(C(=O)COC(=O)c2ccc([N+](=O)[O-])o2)c2ccccc2N1	.	.	.	.	.	i
COc1ccc(NC(=S)NC(NC(=O)c2cccc3ccccc23)C(Cl)(Cl)Cl)c([N+](=O)[O-])c1 (stereo not drawn)	0.17	-6.9*	i	i	-2	i

Screening results deposited in PubChem by Johns Hopkins Ion Channel Center.
